According to ChEMBL document CHEMBL2417474, “Synthesis, antiproliferative and anti-inflammatory activities of some novel 6-aryl-2-(p-(methanesulfonyl)phenyl)-4,5-dihydropyridazi-3(2H)-ones” (Eur J Med Chem, 2013):

Columns and labels:
Format in all cases: functional
[1] = Growth inhibition of human EKVX cells assessed as cell growth at 10 uM after 48 hrs by sulforhodamine B assay; details: read-out: Activity
CAKI-1 [2] = test: Growth inhibition of human CAKI-1 cells assessed as cell growth at 10 uM after 48 hrs by sulforhodamine B assay; details: CAKI-1, 48 h, read-out: Activity
SK-MEL-5 = test: Growth inhibition of human SK-MEL-5 cells assessed as cell growth at 10 uM after 48 hrs by sulforhodamine B assay; details: SK-MEL-5, 48 h, read-out: Activity
NCI-H460 = test: Growth inhibition of human NCI-H460 cells assessed as cell growth at 10 uM after 48 hrs by sulforhodamine B assay; details: NCI-H460, 48 h, read-out: Activity
SR = test: Growth inhibition of human SR cells after 48 hrs by sulforhodamine B assay
How it was run: (§1)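 NCI 60-cell-line panel. Cells were grown in medium with 5% fetal calf serum and 2 mM L-glutamine, then preincubated 24 h in plates. Compounds were added from DMSO at five 10-fold concentrations from 100 to 0.01 µM and left on cells continuously for 48 h. Cell growth was read by sulforhodamine B protein stain. GI50 is the concentration that halves net protein increase relative to control cells.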

MOLT-4 = test: Growth inhibition of human MOLT4 cells after 48 hrs by sulforhodamine B assay; details: MOLT-4, 48 h; how it was run: as §1
DU-145 = test: Growth inhibition of human DU145 cells after 48 hrs by sulforhodamine B assay; details: DU-145, 48 h
How it was run: (§2)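 NCI 60-cell-line panel grown in RPMI-type medium with 5% fetal calf serum and 2 mM L-glutamine. Cells preincubated 24 h, then exposed continuously for 48 h to compound in DMSO at 10^-4 to 10^-8 M (five 10-fold levels). Growth read by SRB protein stain. GI50 is the concentration giving a 50% reduction in net protein increase relative to control cells.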

LOX IMVI = test: Growth inhibition of human LOXIMVI cells after 48 hrs by sulforhodamine B assay; how it was run: as §2
K562 = test: Growth inhibition of human K562 cells after 48 hrs by sulforhodamine B assay; details: K562, 48 h; how it was run: as §2
PC-3 = test: Growth inhibition of human PC3 cells assessed as cell growth at 10 uM after 48 hrs by sulforhodamine B assay; details: PC-3, 48 h, read-out: Activity
HL-60(TB) = test: Growth inhibition of human HL-60(TB) cells assessed as cell growth at 10 uM after 48 hrs by sulforhodamine B assay; details: HL-60, 48 h, read-out: Activity
[3] = Growth inhibition of human NCI-ADR-RES cells after 48 hrs by sulforhodamine B assay; how it was run: as §1
Rattus norvegicus = test: Antiinflammatory activity in Wistar rat assessed as inhibition of carrageenan-induced paw edema at 0.05 mmol/kg, po administered 30 mins prior challenge measured after 5 hrs
How it was run: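 Wistar rats of either sex, 150–175 g, fasted 16 h, 6 per group. Dosed orally at 0.05 mmol/kg, suspended in 1% CMC in water (10 ml/kg). 30 min later, 0.1 ml of 1% carrageenan in saline injected subplantar into the left hind paw. Paw volume read by plethysmometer at 0, 3 and 5 h. % inhibition = (1 − Vt/Vc) × 100 against the vehicle group.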

IGROV-1 = test: Growth inhibition of human IGROV1 cells after 48 hrs by sulforhodamine B assay; details: IGROV-1, 48 h; how it was run: as §2
MDA-MB-468 [4] = test: Growth inhibition of human MDA-MB-468 cells after 48 hrs by sulforhodamine B assay; details: MDA-MB-468, 48 h; how it was run: as §1
HCT-116 = test: Growth inhibition of human HCT116 cells assessed as cell growth at 10 uM after 48 hrs by sulforhodamine B assay; details: HCT-116, 48 h, read-out: Activity
A498 = test: Growth inhibition of human A498 cells after 48 hrs by sulforhodamine B assay; details: A498, 48 h; how it was run: as §2
Malme-3M = test: Growth inhibition of human MALME-3M cells assessed as cell growth at 10 uM after 48 hrs by sulforhodamine B assay; details: read-out: Activity
M14 = test: Growth inhibition of human M14 cells after 48 hrs by sulforhodamine B assay; details: M14, 48 h; how it was run: as §2
OVCAR-5 = test: Growth inhibition of human OVCAR5 cells assessed as cell growth at 10 uM after 48 hrs by sulforhodamine B assay; details: OVCAR-5, 48 h, read-out: Activity
CAKI-1 [5] = test: Growth inhibition of human CAKI-1 cells after 48 hrs by sulforhodamine B assay; details: CAKI-1, 48 h; how it was run: as §2
MDA-MB-468 [6] = test: Growth inhibition of human MDA-MB-468 cells assessed as cell growth at 10 uM after 48 hrs by sulforhodamine B assay; details: MDA-MB-468, 48 h, read-out: Activity
SK-OV-3 = test: Growth inhibition of human SKOV3 cells after 48 hrs by sulforhodamine B assay; details: SK-OV-3, 48 h; how it was run: as §1
SK-MEL-28 = test: Growth inhibition of human SK-MEL-28 cells assessed as cell growth at 10 uM after 48 hrs by sulforhodamine B assay; details: SK-MEL-28, 48 h, read-out: Activity
HOP-92 = test: Growth inhibition of human HOP92 cells after 48 hrs by sulforhodamine B assay; details: HOP-92, 48 h; how it was run: as §2
OVCAR-8 = test: Growth inhibition of human OVCAR8 cells after 48 hrs by sulforhodamine B assay; details: OVCAR-8, 48 h; how it was run: as §1
HCT-15 = test: Growth inhibition of human HCT15 cells assessed as cell growth at 10 uM after 48 hrs by sulforhodamine B assay; details: HCT-15, 48 h, read-out: Activity
SF-539 = test: Growth inhibition of human SF539 cells after 48 hrs by sulforhodamine B assay; details: SF-539, 48 h; how it was run: as §1
KM12 = test: Growth inhibition of human KM12 cells assessed as cell growth at 10 uM after 48 hrs by sulforhodamine B assay; details: KM12, 48 h, read-out: Activity
MCF7 = test: Growth inhibition of human MCF7 cells after 48 hrs by sulforhodamine B assay; details: MCF7, 48 h; how it was run: as §2
NCI-H23 = test: Growth inhibition of human NCI-H23 cells assessed as cell growth at 10 uM after 48 hrs by sulforhodamine B assay; details: NCI-H23, 48 h, read-out: Activity
[7] = read-out: LC50 (the source's name)

Q: What does the source list for `CCc1ccc(C2=NN(c3ccc(S(C)(=O)=O)cc3)C(=O)CC2)cc1`?
A: growth at 10 µM [1]: 60.4%; growth at 10 µM (CAKI-1 [2]): 16.6%; growth at 10 µM (SK-MEL-5): 10.7%; growth at 10 µM (NCI-H460): 10.6%; GI50 (SR): 5.65 µM; LC50 (SR): > 100 µM; TGI (SR): 40.3 µM; GI50 (MOLT-4): 3.52 µM; LC50 (MOLT-4): > 100 µM; TGI (MOLT-4): 6.75 µM; GI50 (DU-145): 5.66 µM; TGI (DU-145): > 100 µM; CC50 (DU-145; [7]): > 100 µM; GI50 (LOX IMVI): 3.5 µM; TGI (LOX IMVI): > 100 µM; CC50 (LOX IMVI; [7]): > 100 µM; GI50 (K562): 0.42 µM; TGI (K562): > 100 µM; CC50 (K562; [7]): > 100 µM; growth at 10 µM (PC-3): 56.6%; growth at 10 µM (HL-60(TB)): 6.73%; GI50 [3]: 0.4 µM; LC50 [3]: > 100 µM; TGI [3]: 3.34 µM; inhibition in vivo at 50 µmol/kg (Rattus norvegicus): 65.7%; GI50 (IGROV-1): 1.48 µM; LC50 (IGROV-1): > 100 µM; TGI (IGROV-1): 55.2 µM; GI50 (MDA-MB-468 [4]): 3.75 µM; LC50 (concentration killing 50% of cells) (MDA-MB-468 [4]): > 100 µM; TGI (MDA-MB-468 [4]): 31.2 µM; growth at 10 µM (HCT-116): 15.7%; GI50 (A498): 0.14 µM; TGI (A498): 2.3 µM; CC50 (A498; [7]): > 100 µM; growth at 10 µM (Malme-3M): 38.8%; GI50 (M14): 0.63 µM; TGI (M14): > 100 µM; CC50 (M14; [7]): > 100 µM; growth at 10 µM (OVCAR-5): 48.7%; GI50 (CAKI-1 [5]): 1 µM; LC50 (lethal concentration, 50% cell kill) (CAKI-1 [5]): > 100 µM; TGI (CAKI-1 [5]): 8.22 µM; growth at 10 µM (MDA-MB-468 [6]): 50.7%; GI50 (SK-OV-3): 2.44 µM; LC50 (SK-OV-3): > 100 µM; TGI (SK-OV-3): 19.6 µM; growth at 10 µM (SK-MEL-28): 50.7%; GI50 (HOP-92): 1.58 µM; TGI (HOP-92): 9.88 µM; CC50 (HOP-92; [7]): > 100 µM; GI50 (OVCAR-8): 3.25 µM; LC50 (OVCAR-8): > 100 µM; TGI (OVCAR-8): > 100 µM; growth at 10 µM (HCT-15): 22.1%; GI50 (SF-539): 2.35 µM; TGI (SF-539): 18.9 µM; CC50 (SF-539; [7]): > 100 µM; growth at 10 µM (KM12): 17.3%; GI50 (MCF7): 3.13 µM; LC50 (concentration killing 50% of cells) (MCF7): > 100 µM; TGI (MCF7): > 100 µM; growth at 10 µM (NCI-H23): -4.83%

Q: With `O=c1[nH]cc(F)c(=O)[nH]1` [FLUOROURACIL] as the molecule, how does the GI50 (SR) read?
A: 0.02 µM

Q: And the GI50 (MOLT-4)?
A: 0.35 µM

Q: What about the GI50 (DU-145) of the same molecule?
A: 0.36 µM

Q: What about the GI50 (LOX IMVI) of the same molecule?
A: 0.24 µM

Q: And the GI50 (K562)?
A: 3.58 µM

Q: And the GI50 [3]?
A: 0.31 µM

Q: And the GI50 (IGROV-1)?
A: 1.22 µM

Q: What about the GI50 (A498) of the same molecule?
A: 0.35 µM

Q: What about the GI50 (M14) of the same molecule?
A: 0.98 µM

Q: What about the GI50 (CAKI-1 [5]) of the same molecule?
A: 0.07 µM

Q: And the GI50 (SK-OV-3)?
A: 21.8 µM

Q: What about the GI50 (HOP-92) of the same molecule?
A: 77.9 µM

Q: And the GI50 (OVCAR-8)?
A: 1.74 µM

Q: What about the GI50 (SF-539) of the same molecule?
A: 0.06 µM

Q: And the GI50 (MCF7)?
A: 0.07 µM
